The species entered for experiment [1] is Homo sapiens. Nature of the experiment: Compound was tested for its effect on Reverse Transcriptase (RT) production by HIV-Infected Human T4+ Lymphocytes (C8166) at 100 uM. It is filed as functional.
Experiment [2] is filed under the species Homo sapiens. Nature of the experiment: Compound was tested for its effect on Reverse Transcriptase (RT) production by HIV-Infected Human T4+ Lymphocytes (C8166) at 2 uM. It is filed as functional.
The species entered for experiment [3] is Homo sapiens. Description: Compound was tested for its effect on Reverse Transcriptase (RT) production by HIV-Infected Human T4+ Lymphocytes (C8166) at 20 uM. It is filed as functional.
For experiment [4], the species on record is Homo sapiens. Description: Compound was tested for its effect on Reverse Transcriptase (RT) production by HIV-Infected Human T4+ Lymphocytes (C8166) at 200 uM. It is filed as functional.
Experiment [5] is filed under the species Homo sapiens. Description: Compound was tested for its effect on the growth of human T4+ lymphocytes (C8166) in culture at 10 uM. It is filed as functional.
Experiment [6] is filed under the species Homo sapiens. Nature of the experiment: Compound was tested for its effect on the growth of human T4+ lymphocytes (C8166) in culture at 100 uM. It is filed as functional.
The species named for experiment [7] is Homo sapiens. Nature of the experiment: Compound was tested for its effect on the growth of human T4+ lymphocytes (C8166) in culture at 1000 uM. The experiment is classed as functional.
For experiment [8], the species on record is Homo sapiens. Nature of the experiment: Compound was tested for its effect on the growth of human T4+ lymphocytes (C8166) in culture at 500 uM. It is filed as functional.
The species named for experiment [9] is Homo sapiens. Nature of the experiment: Compound was tested for its relative effect on p24 viral core protein production by HIV -infected human T4+ lymphocytes (C8166) at 100 uM. It is filed as functional.
The species entered for experiment [10] is Homo sapiens. Nature of the experiment: Compound was tested for its relative effect on p24 viral core protein production by HIV -infected human T4+ lymphocytes (C8166) at 20 uM. The experiment is classed as functional.
Experiment [11] is filed under the species Homo sapiens. Description: Compound was tested for its relative effect on p24 viral core protein production by HIV -infected human T4+ lymphocytes (C8166) at 200 uM. The experiment is classed as functional.
The species named for experiment [12] is Homo sapiens. Description: Compound was tested for its effect on the growth of human T lymphocytes (SupT1) in culture at 1 uM. It is filed as functional. In a few lines: (§1)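 Uninfected lymphocyte lines (Raji B cells or SupT1 T cells) kept in growth medium and given drug dilutions. After 48 h, cells stained with trypan blue and counted. Viable cells (dye exclusion) expressed as percentage of untreated controls. Values from a typical experiment.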

For experiment [13], the species on record is Homo sapiens. Nature of the experiment: Compound was tested for its effect on the growth of human T lymphocytes (SupT1) in culture at 10 uM. The experiment is classed as functional. In a few lines: as §1
For experiment [14], the species on record is Homo sapiens. Nature of the experiment: Compound was tested for its effect on the growth of human T lymphocytes (SupT1) in culture at 100 uM. The experiment is classed as functional. An outline of the steps: as §1
The species named for experiment [15] is Homo sapiens. Nature of the experiment: Compound was tested for its effect on the growth of human T lymphocytes (SupT1) in culture at 1000 uM. It is filed as functional. In a few lines:
as §1

The species named for experiment [16] is Homo sapiens. Nature of the experiment: Compound was tested for its effect on the growth of human T lymphocytes (SupT1) in culture at 500 uM. It is filed as functional. An outline of the steps:
as §1

Experiment [17] is filed under the species Homo sapiens. Description: Compound was tested for its effect on the growth of human B lymphocytes (Raji) in culture at 1 uM. It is filed as functional. An outline of the steps: as §1
Experiment [18] is filed under the species Homo sapiens. Description: Compound was tested for its effect on the growth of human B lymphocytes (Raji) in culture at 10 uM. It is filed as functional. In a few lines: as §1
The species entered for experiment [19] is Homo sapiens. Description: Compound was tested for its effect on the growth of human B lymphocytes (Raji) in culture at 100 uM. It is filed as functional. An outline of the steps:
as §1

The species entered for experiment [20] is Homo sapiens. Nature of the experiment: Compound was tested for its effect on the growth of human B lymphocytes (Raji) in culture at 1000 uM. The experiment is classed as functional. In a few lines: as §1
The species named for experiment [21] is Homo sapiens. Description: Compound was tested for its effect on the growth of human B lymphocytes (Raji) in culture at 500 uM. The experiment is classed as functional. An outline of the steps:
as §1

In experiment [22] the test system is SC-1 (Mus musculus). Nature of the experiment: Compound was tested for its effect on the growth of mouse fibroblasts (SC-1) in culture at 1 uM.
Experiment [23] has as its system SC-1 (Mus musculus). Nature of the experiment: Compound was tested for its effect on the growth of mouse fibroblasts (SC-1) in culture at 10 uM.
Experiment [24] concerns SC-1 (Mus musculus). Description: Compound was tested for its effect on the growth of mouse fibroblasts (SC-1) in culture at 100 uM.
For experiment [25], the species on record is Homo sapiens. Nature of the experiment: Compound was tested for its effect on reverse transcriptase of HIV-infected human T4+ lymphocytes (C8166) at 2 uM. It is filed as functional. In a few lines: (§2)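 C8166 T4+ cells (~2 × 10⁵ per well) exposed to drug dilutions, then infected with 2500 RT units of cell-free HIV HXBc2 strain; FBS heat-inactivated (55 °C, 60 min) or not. Drug-containing medium replaced every 3 days. On day 6, RT activity measured in cell supernatants and compared with untreated controls.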

The species entered for experiment [26] is Homo sapiens. Description: Compound was tested for its effect on reverse transcriptase of HIV-infected human T4+ lymphocytes (C8166) at 20 uM. The experiment is classed as functional. An outline of the steps:
as §2

SMILES strings stand for the structures.

`Nc1nc(Cl)nc2c1ncn2C1CCC(CO)O1` (configuration not stated): the Control in the experiment listed under Homo sapiens [1] is on record as 3%; in the experiment listed under Homo sapiens [2], 100%; in the experiment listed under Homo sapiens [3], 57%; in the experiment listed under Homo sapiens [4], <1%; in the experiment filed under Homo sapiens [5], 94%; in the experiment listed under Homo sapiens [6], 77%. In addition, the Control in the experiment listed under Homo sapiens [7] is reported as 0%; in the experiment filed under Homo sapiens [8] it was 37%. Also, the p24 in the experiment listed under Homo sapiens [9] worked out at 2.2 ng/mL; in the experiment filed under Homo sapiens [10], 16 ng/mL; in the experiment listed under Homo sapiens [11], 0.2 ng/mL.

With `Nc1ncnc2c1ncn2[C@H]1CC[C@@H](CO)O1`, the Control is listed as <1% in the experiment filed under Homo sapiens [1]; 25% in the experiment listed under Homo sapiens [2]; 25% in the experiment filed under Homo sapiens [3]; <1% in the experiment filed under Homo sapiens [4]; 116% in the experiment filed under Homo sapiens [5]; 116% in the experiment filed under Homo sapiens [6]. Besides, the results for the Control in the experiment filed under Homo sapiens [7] and in the experiment filed under Homo sapiens [8] were 91% and 90%, respectively. Also, the p24 in the experiment listed under Homo sapiens [9] is 1.8 ng/mL; in the experiment listed under Homo sapiens [10], 28 ng/mL; in the experiment filed under Homo sapiens [11], 0.2 ng/mL.

On to `Nc1nc(Cl)nc2c1ncn2C1OC(CO)CC1O` (configuration not stated), for which the Control in the experiment listed under Homo sapiens [12] is listed as 100%; in the experiment filed under Homo sapiens [13] it was 81%; in the experiment filed under Homo sapiens [14], 73%; in the experiment listed under Homo sapiens [15], 8%; in the experiment listed under Homo sapiens [16], 13%; in the experiment listed under Homo sapiens [17], 98%. Further, the Control in the experiment filed under Homo sapiens [18] worked out at 69%; in the experiment filed under Homo sapiens [19], 43%; in the experiment listed under Homo sapiens [20], 3%; in the experiment listed under Homo sapiens [21] it was 8%; in the experiment on SC-1 (Mus musculus) [22], 82%; in the experiment on SC-1 (Mus musculus) [23], 53%. For the same compound, the Control with SC-1 (Mus musculus) [24] is 2%.

As for `Nc1nc(Cl)nc2c1ncn2C1C=CC(CO)O1` (configuration not stated), the Control in the experiment filed under Homo sapiens [25] is listed as 53%; in the experiment filed under Homo sapiens [26], 25%.

These data come from ChEMBL document CHEMBL1124618, “Synthesis of the 2-chloro analogues of 3'-deoxyadenosine, 2',3'-dideoxyadenosine, and 2',3'-didehydro-2',3'-dideoxyadenosine as potential antiviral agents” (1989).
